The species named for series [1] is Rattus norvegicus. In words: Binding affinity at [3H]SB-204269 binding site expressed as pKi. It counts as functional. Summed up:
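Radioligand binding with [3H]SB-204269, reported as pKi. All determinations run in triplicate.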

In series [2] the test system is Rattus norvegicus. In words: Anticonvulsant activity by using rat MEST test at 2 mg/kg p.o. 2 hr post-dose. The series is classed as functional. The following applies: route oral. In short, it runs like this:
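Rat maximal electroshock seizure threshold (MEST) test. Oral dosing at 2 mg/kg, doses as free base; reference anticonvulsant given at 2.5 mg/kg p.o. Seizure threshold read 2 h post-dose as % increase versus vehicle-treated controls. Significance by Litchfield–Wilcoxon analysis.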

The nature of series [3]: Oral bioavailability. It counts as ADME, organism-based. The settings on record: rat, in vivo. Summed up: (§1)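 Rat pharmacokinetics after iv and po administration. Oral bioavailability (Fpo) was measured with oral dosing at 2 mg/kg, and blood clearance (CLb) in mL/min/kg.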
The species named for series [4] is Rattus norvegicus. In words: Compound tested for its ability to protect rat from hindlimb tonic seizures following a shock by using ALLFITrd quo. It counts as functional. Summed up: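 Rat supraMES model. Oral doses of 1, 10 and 30 mg/kg. At 4 h post-dose, a single corneal-electrode shock of 180 mA lasting 0.3 s was given. Protection from hindlimb tonic seizures was scored against control, and ED50 was derived by ALLFIT fitting.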

Series [5] can be described thus: Plasma clearance was determined. It counts as ADME, organism-based. The settings on record: rat.
Series [6] can be described thus: Oral bioavailability at the dose of 2 mg/kg in rat. The series is classed as ADME, organism-based. The settings on record: in vivo. In short, it runs like this: as §1
Series [7] can be described thus: Oral bioavailability in rat. The series is classed as ADME, organism-based. The following applies: in vivo. In short, it runs like this: as §1

Each structure is given as a SMILES string.

In the case of `COc1ccc(C(=O)Nc2cnc3c(c2)CN(C)CC3(C)C)cc1F`, the “Log Ki” value in series [1] was -7.3.
For `COc1ccc(C(=O)Nc2cnc3c(c2)CNCC3(C)C)cc1F`, in series [1], the “Log Ki” value was -7.2.
In turn, `COc1ccc(C(=O)Nc2cnc3c(c2)CN(C)CC3(C)C)cc1C#N` showed an Increase in series [2] of 110%. The “Log Ki” value in series [1] is reported as -7.3.
Regarding `COc1ccc(C(=O)Nc2cnc3c(c2)CN(C)CC3(C)C)cc1C(F)(F)F`, the Increase in series [2] worked out at 570%. Further, in series [3], the bioavailability was 20%. The “Log Ki” value in series [1] was -8.8.
`COc1ccc(C(=O)Nc2cnc3c(c2)CNCC3(C)C)cc1Cl`: the Increase in series [2] stood at 260%. Besides, in series [1], the “Log Ki” value is -8.1.
Consider `COc1ccc(C(=O)Nc2cnc3c(c2)CN(C)CC3(C)C)cc1Cl`, for which the Increase in series [2] stood at 380%. For the same compound, the “Log Ki” value in series [1] is -8.5.
In series [2], `CC(C)Oc1ccc(C(=O)Nc2cnc3c(c2)CNCC3(C)C)cc1C(F)(F)F` came in with an Increase of 15%. The “Log Ki” value in series [1] is given as -8.4.
As to `COc1ccc(C(=O)Nc2cnc3c(c2)CNCC3(C)C)cc1C(F)(F)F`, in series [2], the Increase is recorded as 260%. For the same compound, the ED50 in series [4] was 3.9 mg/kg. The “Log Ki” value in series [1] is listed as -8.7. Moreover, the clearance in series [5] is 30 mL/min/kg. Moreover, the bioavailability in series [6] was greater than 50%.
Turning to `CCOc1ccc(C(=O)Nc2cnc3c(c2)CNCC3(C)C)cc1C(F)(F)F`, the Increase in series [2] is 80%. Moreover, in series [1], the “Log Ki” value is given as -8.6.
As to `COc1ccc(C(=O)Nc2ccc3c(c2)CN(C)CC3)cc1C(F)(F)F`, the “Log Ki” value in series [1] is listed as -8.9. Also, the bioavailability in series [7] came out at 2%.
For `CCOc1ccc(C(=O)Nc2cnc3c(c2)CN(C)CC3(C)C)cc1C(F)(F)F`, the Increase in series [2] is on record as 310%. In addition, in series [1], the “Log Ki” value is listed as -8.5.
For `COc1ccc(C(=O)Nc2cnc3c(c2)CNCC3(C)C)cc1Br` the same measures were 260% and -8.7.
For `CN1Cc2cc(NC(=O)c3ccccc3)cnc2C(C)(C)C1` the same measures were 3% and -6.2.
For `COc1ccc(C(=O)Nc2cnc3c(c2)CN(C)CC3(C)C)cc1Br` the same measures were 210% and -8.6.
In series [2], `CC(=O)c1ccc2c(c1)[C@H](NC(=O)c1ccc(F)cc1)[C@@H](O)C(C)(C)O2` [CARABERSAT] came in with an Increase of 120%. The compound also registered an ED50 in series [4] of 6.3 mg/kg.
